Assays:
[1] = ref Lamba et al. [2021]; Kondo et al. [2022]; Järvinen et al. [2023]; cited from earlier work
[2] = ^68Ga-DOTA-PSMA organ biodistribution by γ-counter, 22Rv1 xenograft mice; type: in vivo; details: mouse, tumor, iv, 3.7 MBq, total radioactivity
In short: (§1)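 Male six-week-old SPF nude mice: normal (n = 15), 22Rv1 xenograft (n = 12) or PC-3 xenograft (n = 12), with three animals per time point. Each received 3.7 MBq i.v. via the tail vein. Tracer was labelled with ⁶⁸Ga (generator eluted with 0.1 mol/l HCl) in sodium acetate, pH 3–4, at 95 °C for 15 min. Mice were killed by cervical dislocation; organs were excised, weighed and γ-counted for %ID/g. Mean ± SD.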

[3] = ^68Ga-DOTA-PSMA organ biodistribution by γ-counter, PC-3 xenograft mice; type: in vivo; details: mouse, tumor, iv, 3.7 MBq, total radioactivity
In short: as §1

22Rv1 Xenograft Mice = test: ^68Ga-DOTA-PSMA micro-PET/CT imaging of 22Rv1 xenograft mice; type: in vivo, mouse; details: PET/CT imaging, 22Rv1 tumor
In short: (§2)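 Tracer was labelled with ⁶⁸Ga (generator eluted with 0.1 mol/l HCl) in sodium acetate buffer, pH 3–4, at 95 °C for 15 min. Male six-week-old nude mice bearing 22Rv1 xenografts received 3.7 MBq via the tail vein. Animal PET/CT imaging followed at multiple time points after injection to track tracer accumulation in tumour and surrounding organs.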

[4] = as above; type: in vivo, mouse; details: mouse, tumor / non-tumor (muscle), iv, 3.7 MBq, total radioactivity
In short: as §2

[5] = system: glioblastoma cancer cell nuclei; details: glioblastoma patients; ref Ho et al. [2022]; cited from earlier work

Question: Which water solubility [1] does the source give for `N[C@@H](Cc1ccc(B(O)O)cc1)C(=O)O` [BPA, Boronophenylalanine] here?
Answer: poor water solubility

Question: With `O=C(O)CC[C@H](NC(=O)N[C@@H](CCCCNC(=O)[C@H](Cc1ccc2ccccc2c1)NC(=O)CCCCCNC(=O)CN1CCN(CC(=O)O)CCN(CC(=O)O)CCN(CC(=O)O)CC1)C(=O)O)C(=O)O` [^68Ga-DOTA-PSMA, metal not drawn] as the compound, how does the tissue uptake at 2 h [2] read?
Answer: 27.1 ± 2.55 %ID/g

Question: What about the tissue uptake at 2 h [3] of the same compound?
Answer: 6.23 ± 0.79 %ID/g

Question: What about the “time of peak radiotracer uptake post-injection” value (22Rv1 Xenograft Mice) of the same compound?
Answer: 2 h

Question: What about the tissue to tissue ratio at 2 h [4] of the same compound?
Answer: 6.95 ± 0.6

Question: Which “cancer cell nuclei found to contain the agent” value [5] does the source give for `O=C([O-])CN(CCN(CC(=O)[O-])CC(=O)O)CCN(CC(=O)[O-])CC(=O)O.[Gd+3]` [^157Gd-DTPA] here?
Answer: 6.1%

Question: Which water solubility [1] does the source give for “Sodium mercaptoundecahydro-closo-dodecaborate [BSH]” here?
Answer: more water-soluble

— article PMC11861226 (Journal of Cancer Research and Clinical Oncology, 2025)
